Laboratory results: ChEMBL document CHEMBL4118181, “Investigations on small molecule inhibitors targeting the histone H3K4 tri-methyllysine binding PHD-finger of JmjC histone demethylases” (Bioorg Med Chem, 2018)
Activity calls are given as the source filed them. The rule behind the calls is not given here.

Assays:
[1] = molecular target: Histone lysine demethylase PHF8 (Homo sapiens) (UniProt Q9UPP1); experiment: Displacement of C-terminally biotinylated-H3K4me3 (1 to 21 residues) peptide from KDM7B (PHD-JmjC) (unknown origin) at 100 uM preincubated for 15 mins followed by peptide addition measured after 1 hr by luminescence-based AlphaScreen assay
[2] = molecular target: T1, Lysine-specific demethylase 7A (Homo sapiens) (UniProt Q6ZMT4); experiment: Inhibition of KDM7A (PHD-JmjC) (unknown origin) demethylation activity at 100 uM preincubated for 10 mins followed by H3(1-15)K9me2 peptide substrate addition by MALDI-TOF-MS analysis
T1 sequence (whole entry): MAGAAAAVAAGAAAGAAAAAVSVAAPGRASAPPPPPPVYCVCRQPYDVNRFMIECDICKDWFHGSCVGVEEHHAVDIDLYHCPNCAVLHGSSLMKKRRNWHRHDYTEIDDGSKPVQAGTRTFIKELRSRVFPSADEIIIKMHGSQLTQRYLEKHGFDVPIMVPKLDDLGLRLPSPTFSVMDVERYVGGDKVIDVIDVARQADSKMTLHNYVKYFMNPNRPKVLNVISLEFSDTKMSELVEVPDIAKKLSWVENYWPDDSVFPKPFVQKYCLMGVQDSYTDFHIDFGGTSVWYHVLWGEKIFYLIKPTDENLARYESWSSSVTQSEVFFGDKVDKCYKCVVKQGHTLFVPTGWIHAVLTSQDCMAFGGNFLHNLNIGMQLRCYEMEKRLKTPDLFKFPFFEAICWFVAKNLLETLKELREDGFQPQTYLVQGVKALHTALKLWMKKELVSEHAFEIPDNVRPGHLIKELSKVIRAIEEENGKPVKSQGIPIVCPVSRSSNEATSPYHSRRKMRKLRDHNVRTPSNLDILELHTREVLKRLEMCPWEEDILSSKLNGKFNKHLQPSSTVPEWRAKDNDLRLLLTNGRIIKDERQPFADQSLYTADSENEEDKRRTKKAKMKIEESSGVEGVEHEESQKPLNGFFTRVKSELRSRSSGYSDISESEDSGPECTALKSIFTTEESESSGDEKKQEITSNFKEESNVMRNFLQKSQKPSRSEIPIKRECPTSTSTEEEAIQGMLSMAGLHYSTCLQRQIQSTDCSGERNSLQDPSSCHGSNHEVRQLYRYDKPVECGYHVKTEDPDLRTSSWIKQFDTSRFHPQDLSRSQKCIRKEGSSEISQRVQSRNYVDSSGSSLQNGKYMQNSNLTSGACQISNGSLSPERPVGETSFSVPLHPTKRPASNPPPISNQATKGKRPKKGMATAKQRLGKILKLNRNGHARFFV

[3] = molecular target: Lysine-specific demethylase 5A (Homo sapiens) (UniProt P29375); experiment: Mixed type inhibition of KDM5A (L88 to G353 residues) ARID/PHD1/2/3 deletion mutant (unknown origin) demethylation activity using H3(1-21)K4me3 peptide as substrate measured every 30 seconds over 25 mins by formaldehyde dehydrogenase coupled activity assay based Lineweaver-Burk plot analysis
Procedure, shortened: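 FDH enzyme-coupled fluorescence assay of KDM5A_c2 demethylation, with formaldehyde production as the read-out. Kinetic analysis is made against the H3K4me3 substrate, and α and Ki are derived to assign the inhibition mode.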

[4] = molecular target: Lysine-specific demethylase 5A (Homo sapiens) (UniProt P29375); experiment: Substrate activity at KDM5A (L88 to G353 residues) ARID/PHD1/2/3 deletion mutant (unknown origin) demethylation activity assessed as formaldehyde production measured every 30 seconds over 25 mins in absence of H3K4me3
[5] = molecular target: T1, Lysine-specific demethylase 7A (Homo sapiens); experiment: Displacement of C-terminally biotinylated-H3K4me3 (1 to 21 residues) peptide from KDM7A (PHD-JmjC) (unknown origin) at 100 uM preincubated for 15 mins followed by peptide addition measured after 1 hr by luminescence-based AlphaScreen assay

Chain of Histone lysine demethylase PHF8 (Homo sapiens) (Q9UPP1 whole entry, the tested form may be a part): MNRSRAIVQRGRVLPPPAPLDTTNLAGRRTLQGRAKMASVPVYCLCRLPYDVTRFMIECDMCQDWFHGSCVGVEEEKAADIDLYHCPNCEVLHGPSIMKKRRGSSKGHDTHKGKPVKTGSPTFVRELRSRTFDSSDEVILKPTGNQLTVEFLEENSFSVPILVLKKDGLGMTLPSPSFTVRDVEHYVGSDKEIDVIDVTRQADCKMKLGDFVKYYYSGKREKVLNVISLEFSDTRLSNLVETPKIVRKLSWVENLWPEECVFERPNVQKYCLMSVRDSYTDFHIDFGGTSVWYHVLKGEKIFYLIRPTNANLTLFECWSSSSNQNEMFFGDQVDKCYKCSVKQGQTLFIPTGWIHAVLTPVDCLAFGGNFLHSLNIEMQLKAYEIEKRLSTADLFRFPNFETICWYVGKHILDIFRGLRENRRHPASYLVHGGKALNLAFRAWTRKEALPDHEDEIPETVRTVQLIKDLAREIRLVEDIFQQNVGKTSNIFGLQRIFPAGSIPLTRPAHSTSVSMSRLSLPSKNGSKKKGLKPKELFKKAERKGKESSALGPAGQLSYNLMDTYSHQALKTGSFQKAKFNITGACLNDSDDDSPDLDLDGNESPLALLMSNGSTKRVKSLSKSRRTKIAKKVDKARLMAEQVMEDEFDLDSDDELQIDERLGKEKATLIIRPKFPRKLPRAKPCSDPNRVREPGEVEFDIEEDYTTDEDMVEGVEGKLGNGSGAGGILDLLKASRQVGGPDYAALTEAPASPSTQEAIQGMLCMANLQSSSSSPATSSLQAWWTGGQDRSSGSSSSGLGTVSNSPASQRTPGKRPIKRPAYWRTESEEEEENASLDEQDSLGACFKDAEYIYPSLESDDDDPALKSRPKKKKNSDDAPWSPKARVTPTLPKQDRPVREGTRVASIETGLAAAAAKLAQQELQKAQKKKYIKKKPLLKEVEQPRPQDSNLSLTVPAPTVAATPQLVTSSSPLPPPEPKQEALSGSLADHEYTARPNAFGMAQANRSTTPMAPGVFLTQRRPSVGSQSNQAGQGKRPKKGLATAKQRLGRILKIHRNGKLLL
Chain of Lysine-specific demethylase 5A (Homo sapiens) (P29375 whole entry, the tested form may be a part): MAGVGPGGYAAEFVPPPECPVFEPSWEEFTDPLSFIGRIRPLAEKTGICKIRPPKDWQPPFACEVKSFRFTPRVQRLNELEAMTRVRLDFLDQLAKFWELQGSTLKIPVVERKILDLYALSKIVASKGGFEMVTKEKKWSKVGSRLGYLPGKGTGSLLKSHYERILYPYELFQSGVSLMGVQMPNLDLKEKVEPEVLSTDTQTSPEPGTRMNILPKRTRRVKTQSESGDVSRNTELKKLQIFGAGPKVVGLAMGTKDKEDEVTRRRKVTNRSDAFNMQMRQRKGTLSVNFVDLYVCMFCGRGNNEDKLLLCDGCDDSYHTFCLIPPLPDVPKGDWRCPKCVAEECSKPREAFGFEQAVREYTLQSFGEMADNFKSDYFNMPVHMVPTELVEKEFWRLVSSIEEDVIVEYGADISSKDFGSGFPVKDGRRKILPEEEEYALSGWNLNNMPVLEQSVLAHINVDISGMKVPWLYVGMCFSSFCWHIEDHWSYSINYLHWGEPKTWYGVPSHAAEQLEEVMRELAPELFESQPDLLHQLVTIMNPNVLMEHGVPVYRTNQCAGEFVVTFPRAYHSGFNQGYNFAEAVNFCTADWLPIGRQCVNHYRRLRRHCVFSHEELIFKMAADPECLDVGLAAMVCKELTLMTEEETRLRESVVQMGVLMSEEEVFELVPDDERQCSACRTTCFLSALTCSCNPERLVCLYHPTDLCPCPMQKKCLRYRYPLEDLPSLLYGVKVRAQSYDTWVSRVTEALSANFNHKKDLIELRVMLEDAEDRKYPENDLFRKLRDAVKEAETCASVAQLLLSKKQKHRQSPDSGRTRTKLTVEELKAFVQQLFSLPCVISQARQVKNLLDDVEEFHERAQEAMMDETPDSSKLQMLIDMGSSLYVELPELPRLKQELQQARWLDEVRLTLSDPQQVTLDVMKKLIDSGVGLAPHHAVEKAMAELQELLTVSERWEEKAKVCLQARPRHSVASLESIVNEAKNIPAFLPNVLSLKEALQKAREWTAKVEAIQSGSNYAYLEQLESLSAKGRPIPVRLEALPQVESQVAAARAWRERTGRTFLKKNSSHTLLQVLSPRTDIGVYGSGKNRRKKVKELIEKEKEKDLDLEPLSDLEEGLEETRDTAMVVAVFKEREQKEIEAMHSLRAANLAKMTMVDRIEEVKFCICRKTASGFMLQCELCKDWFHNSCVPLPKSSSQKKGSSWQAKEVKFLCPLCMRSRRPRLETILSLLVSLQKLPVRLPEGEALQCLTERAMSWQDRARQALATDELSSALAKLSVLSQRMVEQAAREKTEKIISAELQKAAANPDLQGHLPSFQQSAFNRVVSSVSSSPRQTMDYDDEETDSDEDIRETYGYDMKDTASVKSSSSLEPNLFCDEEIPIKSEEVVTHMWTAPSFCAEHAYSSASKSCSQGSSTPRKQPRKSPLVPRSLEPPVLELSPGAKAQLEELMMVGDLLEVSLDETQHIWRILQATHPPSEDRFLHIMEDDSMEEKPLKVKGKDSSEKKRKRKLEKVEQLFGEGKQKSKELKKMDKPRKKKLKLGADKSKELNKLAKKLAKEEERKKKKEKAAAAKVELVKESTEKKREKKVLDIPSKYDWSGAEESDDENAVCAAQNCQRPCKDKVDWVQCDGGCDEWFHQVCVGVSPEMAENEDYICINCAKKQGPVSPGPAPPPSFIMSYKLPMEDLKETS

Compound | inhibition [1] | inhibition [2] [%] | inhibition [3] | Activity [4] | inhibition [5]
CCCCc1oc2ccccc2c1C(=O)c1cc(I)c(OCCC[N+](C)(C)C)c(I)c1 | inactive | 100 |  |  | 
CCCCc1oc2ccccc2c1C(=O)c1cc(I)c(OCC[N+](C)(C)C)c(I)c1 | inactive | 17 |  |  | inactive

Now from value to compound:

inhibition [1] | inhibition [2] [%] | inhibition [3] | Activity [4] | inhibition [5] | Compound
inactive | 100 |  |  |  | CCCCc1oc2ccccc2c1C(=O)c1ccc(OCCCN(C)C)cc1
 | 100 | Active | inactive |  | CCCCc1oc2ccccc2c1C(=O)c1ccc(OCCC[N+](C)(C)C)cc1
 | 100 |  |  |  | Cc1oc2ccccc2c1C(=O)c1ccc(OCCC[N+](C)(C)C)cc1
